Measured values as given in ChEMBL document CHEMBL1641429, “Synthesis and xanthine oxidase inhibitory activity of 7-methyl-2-(phenoxymethyl)-5H-[1,3,4]thiadiazolo[3,2-a]pyrimidin-5-one derivatives” (Bioorg Med Chem, 2011).

How the values were obtained:
[1] = target: Xanthine dehydrogenase/oxidase (Rattus norvegicus, UniProt P22985); experiment: Inhibition of rat liver xanthine oxidase by spectrophotometry
In short: (§1)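 Enzyme source: for line 2, supernatant of centrifuged rat liver homogenate stored at −80 °C; for line 1, commercial microbial XO run the same way. Mix of 50 mM potassium phosphate pH 7.5, 0.3 mM EDTA and enzyme. Reaction started with xanthine substrate plus test compound. Uric acid read at 292 nm at 10 min intervals, ambient temperature. % inhibition versus control without compound; triplicates. Protein by Lowry, BSA standard.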

[2] = Inhibition of microbial xanthine oxidase by spectrophotometry
In short: as §1, with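 “compound.” for “compound. Uric acid read at 292 nm at 10 min intervals, ambient temperature. % inhibition versus control without compound; triplicates.”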

[3] = target: Xanthine dehydrogenase/oxidase (Bos taurus, UniProt P80457); experiment: Inhibition of bovine milk xanthine oxidase by spectrophotometry
Xanthine dehydrogenase/oxidase (Bos taurus, UniProt P80457), sequence (P80457 whole entry): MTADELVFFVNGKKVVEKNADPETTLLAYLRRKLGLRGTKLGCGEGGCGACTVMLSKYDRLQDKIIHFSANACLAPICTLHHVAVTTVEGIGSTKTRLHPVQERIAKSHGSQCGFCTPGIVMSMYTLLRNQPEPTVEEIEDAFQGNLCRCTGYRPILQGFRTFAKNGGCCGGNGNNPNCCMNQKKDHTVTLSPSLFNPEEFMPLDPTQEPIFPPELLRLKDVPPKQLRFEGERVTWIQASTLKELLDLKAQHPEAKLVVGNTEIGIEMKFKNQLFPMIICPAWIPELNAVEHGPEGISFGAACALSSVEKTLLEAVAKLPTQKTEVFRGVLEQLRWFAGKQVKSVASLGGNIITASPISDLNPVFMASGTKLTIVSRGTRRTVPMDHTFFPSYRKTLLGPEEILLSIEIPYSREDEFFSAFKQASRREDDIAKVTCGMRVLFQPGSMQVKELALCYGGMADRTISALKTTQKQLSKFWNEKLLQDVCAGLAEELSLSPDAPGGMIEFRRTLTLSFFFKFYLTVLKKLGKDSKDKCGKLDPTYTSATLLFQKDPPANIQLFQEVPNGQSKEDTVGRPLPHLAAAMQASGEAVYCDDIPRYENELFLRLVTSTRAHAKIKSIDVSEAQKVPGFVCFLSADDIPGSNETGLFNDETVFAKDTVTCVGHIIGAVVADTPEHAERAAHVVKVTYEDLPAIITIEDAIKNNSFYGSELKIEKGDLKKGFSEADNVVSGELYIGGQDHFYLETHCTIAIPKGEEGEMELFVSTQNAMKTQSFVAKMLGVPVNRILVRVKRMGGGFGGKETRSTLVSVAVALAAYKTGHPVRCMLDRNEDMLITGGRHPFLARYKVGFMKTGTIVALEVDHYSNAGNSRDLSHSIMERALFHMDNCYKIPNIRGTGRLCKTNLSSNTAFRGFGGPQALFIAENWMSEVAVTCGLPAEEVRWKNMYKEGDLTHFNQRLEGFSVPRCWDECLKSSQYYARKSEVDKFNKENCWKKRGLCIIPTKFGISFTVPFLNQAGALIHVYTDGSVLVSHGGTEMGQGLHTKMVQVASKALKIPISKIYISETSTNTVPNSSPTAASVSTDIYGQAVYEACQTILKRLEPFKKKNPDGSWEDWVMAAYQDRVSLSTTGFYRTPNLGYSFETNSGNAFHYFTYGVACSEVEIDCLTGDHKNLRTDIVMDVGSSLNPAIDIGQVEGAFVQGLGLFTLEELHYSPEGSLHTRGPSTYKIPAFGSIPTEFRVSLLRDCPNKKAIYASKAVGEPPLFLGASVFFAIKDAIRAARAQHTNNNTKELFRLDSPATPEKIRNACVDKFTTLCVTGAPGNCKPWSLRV

Xanthine dehydrogenase/oxidase (Rattus norvegicus, UniProt P22985), sequence (P22985 whole entry): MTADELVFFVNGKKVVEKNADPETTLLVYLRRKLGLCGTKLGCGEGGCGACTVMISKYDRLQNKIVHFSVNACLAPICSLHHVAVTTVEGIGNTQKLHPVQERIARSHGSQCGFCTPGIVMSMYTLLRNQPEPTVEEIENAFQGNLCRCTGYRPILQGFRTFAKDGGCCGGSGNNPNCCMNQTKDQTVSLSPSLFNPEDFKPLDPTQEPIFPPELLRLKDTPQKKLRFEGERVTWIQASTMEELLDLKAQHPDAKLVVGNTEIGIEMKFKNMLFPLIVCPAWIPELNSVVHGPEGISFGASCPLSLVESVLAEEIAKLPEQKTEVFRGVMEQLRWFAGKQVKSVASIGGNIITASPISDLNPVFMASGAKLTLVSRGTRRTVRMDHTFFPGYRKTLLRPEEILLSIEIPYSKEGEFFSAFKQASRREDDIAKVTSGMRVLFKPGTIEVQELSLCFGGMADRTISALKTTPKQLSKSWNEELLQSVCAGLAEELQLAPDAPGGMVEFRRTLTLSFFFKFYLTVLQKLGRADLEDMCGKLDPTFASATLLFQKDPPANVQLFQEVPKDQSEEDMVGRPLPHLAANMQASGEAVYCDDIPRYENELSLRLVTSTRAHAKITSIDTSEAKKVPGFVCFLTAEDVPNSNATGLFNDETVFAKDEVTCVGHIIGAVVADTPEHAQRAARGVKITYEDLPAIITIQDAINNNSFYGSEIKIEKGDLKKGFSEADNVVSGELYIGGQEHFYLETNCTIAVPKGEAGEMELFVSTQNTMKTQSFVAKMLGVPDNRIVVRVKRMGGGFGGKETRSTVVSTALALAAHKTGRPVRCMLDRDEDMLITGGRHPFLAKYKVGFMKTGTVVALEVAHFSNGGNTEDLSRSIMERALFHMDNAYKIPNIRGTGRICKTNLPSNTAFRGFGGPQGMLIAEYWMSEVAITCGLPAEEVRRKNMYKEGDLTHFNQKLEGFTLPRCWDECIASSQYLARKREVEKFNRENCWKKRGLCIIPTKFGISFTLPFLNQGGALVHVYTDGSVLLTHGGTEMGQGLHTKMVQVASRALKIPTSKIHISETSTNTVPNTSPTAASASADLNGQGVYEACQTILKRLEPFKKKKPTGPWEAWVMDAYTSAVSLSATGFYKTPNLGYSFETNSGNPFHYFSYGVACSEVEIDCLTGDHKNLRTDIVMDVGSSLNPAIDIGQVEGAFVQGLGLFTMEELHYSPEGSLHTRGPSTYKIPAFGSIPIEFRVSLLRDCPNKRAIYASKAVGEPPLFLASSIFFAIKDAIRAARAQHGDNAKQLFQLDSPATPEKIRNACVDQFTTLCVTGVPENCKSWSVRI

SMILES | IC50 [1] | IC50 [2] | IC50 [3]
Cc1cc(=O)n2nc(COc3ccc(Cl)cc3)sc2n1 | 449 nM | 423 nM | 461 nM
COc1ccc(OCc2nn3c(=O)cc(C)nc3s2)cc1 | 289 nM | 269 nM | 269 nM
Cc1cc(=O)n2nc(COc3ccccc3Br)sc2n1 | 413 nM | – | 603 nM
Cc1cc(=O)n2nc(COc3ccccc3C)sc2n1 | 362 nM | 346 nM | 326 nM
Cc1cc(=O)n2nc(COc3ccccc3Cl)sc2n1 | 1830 nM | 1820 nM | 1650 nM
Cc1cc(=O)n2nc(COc3ccc(Cl)c(C)c3)sc2n1 | 623 nM | 596 nM | 634 nM
Cc1cccc(OCc2nn3c(=O)cc(C)nc3s2)c1 | 1070 nM | 1110 nM | 1030 nM
Cc1cc(=O)n2nc(COc3ccc(F)cc3)sc2n1 | – | 2240 nM | –
Cc1cc(=O)n2nc(COc3ccc([N+](=O)[O-])cc3)sc2n1 | 2030 nM | – | 2500 nM
Cc1ccc(OCc2nn3c(=O)cc(C)nc3s2)c(C)c1 | 1760 nM | 1730 nM | 1800 nM
Cc1cc(=O)n2nc(COc3ccccc3F)sc2n1 | 590 nM | – | –
Cc1ccc(OCc2nn3c(=O)cc(C)nc3s2)cc1 | 1020 nM | 834 nM | –
Cc1cc(=O)n2nc(COc3cccc(Cl)c3)sc2n1 | 6180 nM | – | –
Cc1cc(=O)n2nc(COc3cccc(Br)c3)sc2n1 | 2560 nM | – | –
Cc1cc(=O)n2nc(COc3cccc(F)c3)sc2n1 | 1980 nM | 1660 nM | –
Cc1cc(=O)n2nc(COc3ccccc3)sc2n1 | 555 nM | – | –
